# From ChEMBL document CHEMBL4350998, “Design, synthesis, and structure-activity relationship studies of l-amino alcohol derivatives as broad-spectrum antifungal agents” (Eur J Med Chem, 2019)
# System: Candida albicans
# Experiment: Antifungal activity against Candida albicans CPCC 400523 assessed as inhibition of visible microbial growth by NCCLS protocol based method
# Type: functional
# Conditions: not given
row,Structure (SMILES),MIC [µg/mL]
1,CC(C)[C@@H](Cn1ccnc1)NC(=O)c1ccc(-c2ccccc2)c(F)c1,0.06
2,CC[C@H](C)[C@@H](Cn1ccnc1)NC(=O)c1ccc(-c2ccccc2)cc1,< 0.03
3,CC(C)C[C@@H](Cn1ccnc1)NC(=O)c1ccc(-c2ccccc2)cc1F,0.06
4,CC(C)[C@@H](Cn1ccnc1)NC(=O)c1ccc(-c2ccccc2)cc1,0.06
5,CC(C)[C@@H](Cn1ccnc1)NC(=O)c1ccc(-c2ccccc2)cc1F,0.06
6,CC(C)C[C@@H](Cn1ccnc1)NC(=O)c1ccc(-c2ccccc2)cc1,< 0.03
7,CC[C@H](C)[C@@H](Cn1ccnc1)NC(=O)c1ccc(-c2ccccc2)c(C)c1,> 16
8,O=C(N[C@@H](Cc1ccccc1)Cn1ccnc1)c1ccc(-c2ccccc2)c(F)c1,0.06
9,CC(C)[C@H](Cn1ccnc1)NC(=O)c1ccc(-c2ccccc2)cc1,> 16
10,CC[C@H](C)[C@@H](Cn1ccnc1)NC(=O)c1ccc(-c2cccc(F)c2)cc1F,0.06
11,CC[C@H](C)[C@@H](Cn1ccnc1)NC(=O)c1ccc(-c2ccccc2F)cc1,0.06
12,CC[C@@H](Cn1ccnc1)NC(=O)c1ccc(-c2ccccc2)cc1,0.25
13,CC[C@H](C)[C@@H](Cn1ccnc1)NC(=O)c1ccc(-c2ccc(F)cc2)cc1,0.25
14,CCC[C@@H](Cn1ccnc1)NC(=O)c1ccc(-c2ccccc2)cc1,0.06
15,CC(C)C[C@@H](Cn1ccnc1)NC(=O)c1ccc(-c2ccccc2)c(F)c1,0.06

# System: Candida albicans
# Experiment: Antifungal activity against Candida albicans ATCC SC5314 assessed as inhibition of visible microbial growth by NCCLS protocol based method
# Type: functional
# Conditions: not given
# Outline: (§1)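 Compounds dissolved in DMSO and serially diluted into growth medium. MIC was read as the lowest concentration that inhibited visible fungal growth.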
row,Structure (SMILES),MIC [µg/mL]
1,CC(C)[C@@H](Cn1ccnc1)NC(=O)c1ccc(-c2ccccc2)c(F)c1,< 0.03
2,CC[C@H](C)[C@@H](Cn1ccnc1)NC(=O)c1ccc(-c2ccccc2)cc1,< 0.03
3,CC(C)C[C@@H](Cn1ccnc1)NC(=O)c1ccc(-c2ccccc2)cc1F,< 0.03
4,CC(C)[C@@H](Cn1ccnc1)NC(=O)c1ccc(-c2ccccc2)cc1,< 0.03
5,CC(C)[C@@H](Cn1ccnc1)NC(=O)c1ccc(-c2ccccc2)cc1F,< 0.03
6,CC(C)C[C@@H](Cn1ccnc1)NC(=O)c1ccc(-c2ccccc2)cc1,< 0.03
7,CC[C@H](C)[C@@H](Cn1ccnc1)NC(=O)c1ccc(-c2ccccc2)c(C)c1,> 16
8,O=C(N[C@@H](Cc1ccccc1)Cn1ccnc1)c1ccc(-c2ccccc2)c(F)c1,< 0.03
9,CC(C)[C@H](Cn1ccnc1)NC(=O)c1ccc(-c2ccccc2)cc1,> 16
10,CC[C@H](C)[C@@H](Cn1ccnc1)NC(=O)c1ccc(-c2cccc(F)c2)cc1F,< 0.03
11,CC[C@H](C)[C@@H](Cn1ccnc1)NC(=O)c1ccc(-c2ccccc2F)cc1,< 0.03
12,CC[C@@H](Cn1ccnc1)NC(=O)c1ccc(-c2ccccc2)cc1,< 0.06
13,CC[C@H](C)[C@@H](Cn1ccnc1)NC(=O)c1ccc(-c2ccc(F)cc2)cc1,0.125
14,CCC[C@@H](Cn1ccnc1)NC(=O)c1ccc(-c2ccccc2)cc1,< 0.03
15,CC(C)C[C@@H](Cn1ccnc1)NC(=O)c1ccc(-c2ccccc2)c(F)c1,< 0.03

# System: Cryptococcus neoformans
# Experiment: Antifungal activity against Cryptococcus neoformans CGMCC 2.3161 assessed as inhibition of visible microbial growth by NCCLS protocol based method
# Type: functional
# Conditions: not given
# Outline: as §1
row,Structure (SMILES),MIC [µg/mL]
1,CC(C)[C@@H](Cn1ccnc1)NC(=O)c1ccc(-c2ccccc2)c(F)c1,2
2,CC[C@H](C)[C@@H](Cn1ccnc1)NC(=O)c1ccc(-c2ccccc2)cc1,0.5
3,CC(C)C[C@@H](Cn1ccnc1)NC(=O)c1ccc(-c2ccccc2)cc1F,2
4,CC(C)[C@@H](Cn1ccnc1)NC(=O)c1ccc(-c2ccccc2)cc1,1
5,CC(C)[C@@H](Cn1ccnc1)NC(=O)c1ccc(-c2ccccc2)cc1F,2
6,CC(C)C[C@@H](Cn1ccnc1)NC(=O)c1ccc(-c2ccccc2)cc1,1
7,CC[C@H](C)[C@@H](Cn1ccnc1)NC(=O)c1ccc(-c2ccccc2)c(C)c1,> 64
8,O=C(N[C@@H](Cc1ccccc1)Cn1ccnc1)c1ccc(-c2ccccc2)c(F)c1,0.5
9,CC(C)[C@H](Cn1ccnc1)NC(=O)c1ccc(-c2ccccc2)cc1,> 64
10,CC[C@H](C)[C@@H](Cn1ccnc1)NC(=O)c1ccc(-c2cccc(F)c2)cc1F,4
11,CC[C@H](C)[C@@H](Cn1ccnc1)NC(=O)c1ccc(-c2ccccc2F)cc1,1
12,CC[C@@H](Cn1ccnc1)NC(=O)c1ccc(-c2ccccc2)cc1,16
13,CC[C@H](C)[C@@H](Cn1ccnc1)NC(=O)c1ccc(-c2ccc(F)cc2)cc1,1
14,CCC[C@@H](Cn1ccnc1)NC(=O)c1ccc(-c2ccccc2)cc1,2
15,CC(C)C[C@@H](Cn1ccnc1)NC(=O)c1ccc(-c2ccccc2)c(F)c1,4

# System: Candida tropicalis
# Experiment: Antifungal activity against Candida tropicalis CGMCC 2.3739 assessed as inhibition of visible microbial growth by NCCLS protocol based method
# Type: functional
# Conditions: not given
# Outline: as §1
row,Structure (SMILES),MIC [µg/mL]
1,CC(C)[C@@H](Cn1ccnc1)NC(=O)c1ccc(-c2ccccc2)c(F)c1,0.06
2,CC[C@H](C)[C@@H](Cn1ccnc1)NC(=O)c1ccc(-c2ccccc2)cc1,< 0.03
3,CC(C)C[C@@H](Cn1ccnc1)NC(=O)c1ccc(-c2ccccc2)cc1F,< 0.03
4,CC(C)[C@@H](Cn1ccnc1)NC(=O)c1ccc(-c2ccccc2)cc1,< 0.03
5,CC(C)[C@@H](Cn1ccnc1)NC(=O)c1ccc(-c2ccccc2)cc1F,< 0.03
6,CC(C)C[C@@H](Cn1ccnc1)NC(=O)c1ccc(-c2ccccc2)cc1,< 0.03
7,CC[C@H](C)[C@@H](Cn1ccnc1)NC(=O)c1ccc(-c2ccccc2)c(C)c1,2
8,O=C(N[C@@H](Cc1ccccc1)Cn1ccnc1)c1ccc(-c2ccccc2)c(F)c1,< 0.03
9,CC(C)[C@H](Cn1ccnc1)NC(=O)c1ccc(-c2ccccc2)cc1,8
10,CC[C@H](C)[C@@H](Cn1ccnc1)NC(=O)c1ccc(-c2cccc(F)c2)cc1F,< 0.03
11,CC[C@H](C)[C@@H](Cn1ccnc1)NC(=O)c1ccc(-c2ccccc2F)cc1,0.06
12,CC[C@@H](Cn1ccnc1)NC(=O)c1ccc(-c2ccccc2)cc1,0.125
13,CC[C@H](C)[C@@H](Cn1ccnc1)NC(=O)c1ccc(-c2ccc(F)cc2)cc1,0.125
14,CCC[C@@H](Cn1ccnc1)NC(=O)c1ccc(-c2ccccc2)cc1,< 0.03
15,CC(C)C[C@@H](Cn1ccnc1)NC(=O)c1ccc(-c2ccccc2)c(F)c1,< 0.03

# System: Aspergillus fumigatus
# Experiment: Antifungal activity against Aspergillus fumigatus CGMCC 3.7795 assessed as inhibition of visible microbial growth by NCCLS protocol based method
# Type: functional
# Conditions: not given
# Outline: as §1
row,Structure (SMILES),MIC [µg/mL]
1,CC(C)[C@@H](Cn1ccnc1)NC(=O)c1ccc(-c2ccccc2)c(F)c1,> 64
2,CC[C@H](C)[C@@H](Cn1ccnc1)NC(=O)c1ccc(-c2ccccc2)cc1,> 64
3,CC(C)C[C@@H](Cn1ccnc1)NC(=O)c1ccc(-c2ccccc2)cc1F,2
4,CC(C)[C@@H](Cn1ccnc1)NC(=O)c1ccc(-c2ccccc2)cc1,8
5,CC(C)[C@@H](Cn1ccnc1)NC(=O)c1ccc(-c2ccccc2)cc1F,1
6,CC(C)C[C@@H](Cn1ccnc1)NC(=O)c1ccc(-c2ccccc2)cc1,> 64
7,CC[C@H](C)[C@@H](Cn1ccnc1)NC(=O)c1ccc(-c2ccccc2)c(C)c1,> 64
8,O=C(N[C@@H](Cc1ccccc1)Cn1ccnc1)c1ccc(-c2ccccc2)c(F)c1,> 64
9,CC(C)[C@H](Cn1ccnc1)NC(=O)c1ccc(-c2ccccc2)cc1,> 64
10,CC[C@H](C)[C@@H](Cn1ccnc1)NC(=O)c1ccc(-c2cccc(F)c2)cc1F,4
11,CC[C@H](C)[C@@H](Cn1ccnc1)NC(=O)c1ccc(-c2ccccc2F)cc1,> 64
12,CC[C@@H](Cn1ccnc1)NC(=O)c1ccc(-c2ccccc2)cc1,4
13,CC[C@H](C)[C@@H](Cn1ccnc1)NC(=O)c1ccc(-c2ccc(F)cc2)cc1,> 64
14,CCC[C@@H](Cn1ccnc1)NC(=O)c1ccc(-c2ccccc2)cc1,4
15,CC(C)C[C@@H](Cn1ccnc1)NC(=O)c1ccc(-c2ccccc2)c(F)c1,> 64

# System: Candida albicans
# Experiment: Antifungal activity against fluconazole-resistant Candida albicans Strain 17# assessed as inhibition of visible microbial growth by NCCLS protocol based method
# Type: functional
# Conditions: not given
# Outline: (§2)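 Broth dilution MIC against clinical fluconazole-resistant C. albicans isolates from AIDS patients. Compounds dissolved in DMSO and serially diluted into growth medium. MIC was taken as the lowest concentration that inhibits visible fungal growth. Fluconazole and itraconazole served as positive controls.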
row,Structure (SMILES),MIC [µg/mL]
1,CC(C)C[C@@H](Cn1ccnc1)NC(=O)c1ccc(-c2ccccc2)cc1F,1
2,CC(C)[C@@H](Cn1ccnc1)NC(=O)c1ccc(-c2ccccc2)cc1F,4

# System: Candida albicans
# Experiment: Antifungal activity against fluconazole-resistant Candida albicans Strain CaR assessed as inhibition of visible microbial growth by NCCLS protocol based method
# Type: functional
# Conditions: not given
# Outline: as §2
row,Structure (SMILES),MIC [µg/mL]
1,CC(C)C[C@@H](Cn1ccnc1)NC(=O)c1ccc(-c2ccccc2)cc1F,4
2,CC(C)[C@@H](Cn1ccnc1)NC(=O)c1ccc(-c2ccccc2)cc1F,32

# System: not listed separately
# Experiment: Cytotoxicity in human A549 cells assessed as reduction in cell viability at 0.08 uM/L incubated for 24 hrs by MTT assay relative to control
# Type: cell-based
# Conditions: read-out: INH
# Outline: (§3)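 A549 cells were seeded at 3000 cells/well and preincubated for 16 h at 37 °C, 5% CO2. Medium was then replaced with fresh medium holding compound (DMSO stock diluted to final 0.08, 0.4, 2.0, 10 or 50 μM/L). Exposure lasted 24 h at 37 °C, 5% CO2, followed by MTT for 4 h and absorbance at 490 nm. Results are given as % inhibition.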
row,Structure (SMILES),"cytotoxicity at 24 h, 0.08 µM [%]"
1,C[C@@H](c1ncncc1F)[C@](O)(Cn1cncn1)c1ccc(F)cc1F [VORICONAZOLE],17.1

# System: not listed separately
# Experiment: Cytotoxicity in human A549 cells assessed as reduction in cell viability at 0.40 uM/L incubated for 24 hrs by MTT assay relative to control
# Type: cell-based
# Conditions: read-out: INH
# Outline: as §3
row,Structure (SMILES),"cytotoxicity at 24 h, 0.4 µM [%]"
1,C[C@@H](c1ncncc1F)[C@](O)(Cn1cncn1)c1ccc(F)cc1F [VORICONAZOLE],20.3

# System: not listed separately
# Experiment: Cytotoxicity in human A549 cells assessed as reduction in cell viability at 2 uM/L incubated for 24 hrs by MTT assay relative to control
# Type: cell-based
# Conditions: read-out: INH
# Outline: as §3
row,Structure (SMILES),"cytotoxicity at 24 h, 2 µM [%]"
1,C[C@@H](c1ncncc1F)[C@](O)(Cn1cncn1)c1ccc(F)cc1F [VORICONAZOLE],25.5

# System: not listed separately
# Experiment: Cytotoxicity in human A549 cells assessed as reduction in cell viability at 10 uM/L incubated for 24 hrs by MTT assay relative to control
# Type: cell-based
# Conditions: read-out: INH
# Outline: as §3
row,Structure (SMILES),"cytotoxicity at 24 h, 10 µM [%]"
1,C[C@@H](c1ncncc1F)[C@](O)(Cn1cncn1)c1ccc(F)cc1F [VORICONAZOLE],32

# System: not listed separately
# Experiment: Cytotoxicity in human A549 cells assessed as reduction in cell viability at 50 uM/L incubated for 24 hrs by MTT assay relative to control
# Type: cell-based
# Conditions: read-out: INH
# Outline: as §3
row,Structure (SMILES),"cytotoxicity at 24 h, 50 µM [%]"
1,C[C@@H](c1ncncc1F)[C@](O)(Cn1cncn1)c1ccc(F)cc1F [VORICONAZOLE],36.7
